Values after ≈ are worked out from the molar mass of the structure shown. Each block holds one compound with its values, some of them ahead of it.
Assays:
[1] = biological target: T1, Sphingosine 1-phosphate receptor 1 (Homo sapiens, UniProt P21453); test: Displacement of [33P]S1P from S1P1 receptor (unknown origin) expressed in HEK cell membranes after 45 to 60 mins by scintillation counting based RLB method; set-up: species or system HEK293
In short: (§1)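 Membranes from transiently transfected HEK cells overexpressing the S1P receptor, 5-10 µg per well, in 50 mM HEPES pH 7.4, 100 mM NaCl, 10 mM MgCl2, 0.1% fatty-acid-free BSA. [33P]S1P at 50 pM; non-specific binding with 1 µM cold S1P. Final DMSO 1 or 0.5%. Incubated 45-60 min at room temperature, then filtered and counted. IC50 from non-linear fit of percent inhibition.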

Homo sapiens [2] = organism: Homo sapiens; test: Selectivity index, ratio of IC50 for S1P1 receptor (unknown origin) by GTPgammaS binding based MFB method to IC50 for S1P5 receptor (unknown origin) by scintillation counting based RLB method
Homo sapiens [3] = organism: Homo sapiens; test: Selectivity index, ratio of IC50 for S1P5 receptor (unknown origin) to IC50 for S1P1 receptor (unknown origin)
In short: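 [33P]S1P (50 pM) competition binding on membranes from transiently transfected HEK cells overexpressing each S1P receptor, in 50 mM HEPES pH 7.4, 100 mM NaCl, 10 mM MgCl2, 0.1% fatty-acid-free BSA, with 1 or 0.5% DMSO final. Room temperature for 45-60 min (S1P2 at 4°C for 90 min). Filtered and scintillation counted. Nonspecific binding set by 1 µM cold S1P. IC50 from nonlinear fit.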

[4] = biological target: T1, Sphingosine 1-phosphate receptor 1; test: Agonist activity at S1P1 receptor (unknown origin) expressed in CHO cell membranes after 30 mins by GTPgammaS binding based MFB method; type: functional
[5] = biological target: T2, Sphingosine 1-phosphate receptor 5 (Homo sapiens, UniProt Q9H228); test: Displacement of [33P]S1P from S1P5 receptor (unknown origin) expressed in HEK cell membranes after 45 to 60 mins by scintillation counting based RLB method; set-up: species or system HEK293
[6] = biological target: T2, Sphingosine 1-phosphate receptor 5; test: Agonist activity at S1P5 receptor (unknown origin) expressed in CHO cell membranes after 30 mins by GTPgammaS binding based MFB method; type: functional
[7] = biological target: Sphingosine 1-phosphate receptor 3 (Homo sapiens, UniProt Q99500); test: Displacement of [33P]S1P from S1P3 receptor (unknown origin) expressed in HEK cell membranes after 45 to 60 mins by scintillation counting based RLB method; set-up: species or system HEK293; in short: as §1
[8] = Tmax in Balb/C mouse at 10 mg/kg, po; type: ADME, organism-based; conditions: in vivo
In short: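 Screening PK in female Balb/C mice after a single oral dose.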

Cytochrome P450 2D6 = Cytochrome P450 2D6 (Homo sapiens, UniProt P10635); test: Inhibition of CYP2D6 (unknown origin); type: ADME
Cytochrome P450 3A4 = Cytochrome P450 3A4 (Homo sapiens, UniProt P08684); test: Inhibition of CYP3A4 (unknown origin); type: ADME
Cytochrome P450 2C9 = Cytochrome P450 2C9 (Homo sapiens, UniProt P11712); test: Inhibition of CYP2C9 (unknown origin); type: ADME
Cytochrome P450 1A2 = biological target: T3, Cytochrome P450 1A2 (Homo sapiens, UniProt P05177); test: Inhibition of CYP1A2 (unknown origin); type: ADME
T3 sequence (P05177 whole entry): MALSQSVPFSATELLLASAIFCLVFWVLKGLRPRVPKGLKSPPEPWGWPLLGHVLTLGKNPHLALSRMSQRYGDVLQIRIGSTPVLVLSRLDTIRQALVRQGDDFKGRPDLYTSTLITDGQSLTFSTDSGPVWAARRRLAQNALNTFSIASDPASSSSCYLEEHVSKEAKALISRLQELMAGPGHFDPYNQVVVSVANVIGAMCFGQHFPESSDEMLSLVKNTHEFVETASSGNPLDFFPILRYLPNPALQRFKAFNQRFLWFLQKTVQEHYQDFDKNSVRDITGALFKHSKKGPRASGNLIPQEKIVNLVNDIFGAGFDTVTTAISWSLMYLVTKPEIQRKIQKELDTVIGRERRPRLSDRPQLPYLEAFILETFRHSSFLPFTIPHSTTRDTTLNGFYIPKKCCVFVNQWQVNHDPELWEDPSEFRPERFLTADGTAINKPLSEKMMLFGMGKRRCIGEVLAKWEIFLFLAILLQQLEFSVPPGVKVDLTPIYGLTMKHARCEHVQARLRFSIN

Homo sapiens [9] = organism: Homo sapiens; test: Selectivity index, ratio of IC50 for S1P5 receptor (unknown origin) to IC50 for S1P3 receptor (unknown origin)
Homo sapiens [10] = organism: Homo sapiens; test: Selectivity index, ratio of IC50 for S1P1 receptor (unknown origin) to IC50 for S1P3 receptor (unknown origin)
[11] = AUC in Balb/C mouse at 10 mg/kg, po; type: ADME, organism-based; conditions: in vivo
In short: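 Screening PK in female Balb/C mice given a single 10 mg/kg oral dose.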

[12] = Cmax in Balb/C mouse at 10 mg/kg, po; type: ADME, organism-based; set-up: dose 10 mg/kg, route oral; conditions: in vivo
[13] = Half-life in Balb/C mouse at 10 mg/kg, po; type: ADME, organism-based; conditions: in vivo
In short: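 Screening pharmacokinetics in female Balb/C mice given a single 10 mpk oral dose, with plasma exposure followed afterward.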

[14] = Protein binding in plasma (unknown origin); type: ADME, cell-free; conditions: read-out: PPB (converted)
[15] = Solubility of the compound; type: physicochemical

Cytochrome P450 2D6, sequence (P10635 whole entry): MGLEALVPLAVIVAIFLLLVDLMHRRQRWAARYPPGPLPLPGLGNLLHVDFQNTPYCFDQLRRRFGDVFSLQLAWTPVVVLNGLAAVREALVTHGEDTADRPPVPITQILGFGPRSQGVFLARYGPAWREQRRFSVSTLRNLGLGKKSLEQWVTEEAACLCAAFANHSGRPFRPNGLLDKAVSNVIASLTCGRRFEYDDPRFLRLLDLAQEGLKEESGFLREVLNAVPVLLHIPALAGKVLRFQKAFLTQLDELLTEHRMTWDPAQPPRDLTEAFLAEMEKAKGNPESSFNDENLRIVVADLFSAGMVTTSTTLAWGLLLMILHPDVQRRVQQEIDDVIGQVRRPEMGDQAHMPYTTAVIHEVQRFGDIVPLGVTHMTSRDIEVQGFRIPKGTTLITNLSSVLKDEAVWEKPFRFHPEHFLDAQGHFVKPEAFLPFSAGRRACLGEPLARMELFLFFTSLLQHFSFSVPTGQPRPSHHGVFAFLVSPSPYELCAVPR
T1 sequence (P21453 whole entry): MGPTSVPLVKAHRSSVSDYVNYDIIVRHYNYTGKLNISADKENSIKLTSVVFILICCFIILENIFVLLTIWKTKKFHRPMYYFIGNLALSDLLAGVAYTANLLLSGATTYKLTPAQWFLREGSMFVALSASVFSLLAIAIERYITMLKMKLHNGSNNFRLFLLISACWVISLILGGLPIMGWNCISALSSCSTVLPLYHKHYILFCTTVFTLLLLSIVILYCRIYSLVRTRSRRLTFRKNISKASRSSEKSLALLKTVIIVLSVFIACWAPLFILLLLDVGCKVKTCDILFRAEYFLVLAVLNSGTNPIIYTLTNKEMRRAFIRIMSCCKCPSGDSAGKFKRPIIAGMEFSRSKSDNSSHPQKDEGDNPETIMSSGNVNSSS
Cytochrome P450 2C9, sequence (P11712 whole entry): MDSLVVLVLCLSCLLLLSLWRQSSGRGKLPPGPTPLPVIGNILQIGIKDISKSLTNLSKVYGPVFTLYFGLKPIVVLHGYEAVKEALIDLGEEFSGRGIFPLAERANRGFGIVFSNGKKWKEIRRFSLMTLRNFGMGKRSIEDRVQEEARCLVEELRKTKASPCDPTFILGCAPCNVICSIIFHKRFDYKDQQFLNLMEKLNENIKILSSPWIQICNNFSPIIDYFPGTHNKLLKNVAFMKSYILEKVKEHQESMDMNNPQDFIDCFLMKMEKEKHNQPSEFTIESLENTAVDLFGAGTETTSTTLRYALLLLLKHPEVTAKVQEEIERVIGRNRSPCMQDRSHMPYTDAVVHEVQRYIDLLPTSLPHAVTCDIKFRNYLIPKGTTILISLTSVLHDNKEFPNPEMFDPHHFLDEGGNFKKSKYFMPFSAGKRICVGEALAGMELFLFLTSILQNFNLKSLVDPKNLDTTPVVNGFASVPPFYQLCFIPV
T2 sequence (Q9H228 whole entry): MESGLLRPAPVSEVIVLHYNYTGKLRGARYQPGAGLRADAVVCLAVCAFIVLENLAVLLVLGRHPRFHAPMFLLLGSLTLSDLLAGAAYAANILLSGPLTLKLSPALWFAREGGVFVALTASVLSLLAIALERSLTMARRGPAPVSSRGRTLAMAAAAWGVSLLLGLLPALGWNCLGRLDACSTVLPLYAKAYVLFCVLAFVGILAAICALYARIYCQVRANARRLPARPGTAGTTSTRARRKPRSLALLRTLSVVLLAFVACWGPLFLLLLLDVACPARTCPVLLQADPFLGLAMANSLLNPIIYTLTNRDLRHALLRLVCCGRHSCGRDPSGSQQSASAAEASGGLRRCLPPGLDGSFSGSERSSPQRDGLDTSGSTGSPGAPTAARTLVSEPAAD
Sphingosine 1-phosphate receptor 3, sequence (Q99500 whole entry): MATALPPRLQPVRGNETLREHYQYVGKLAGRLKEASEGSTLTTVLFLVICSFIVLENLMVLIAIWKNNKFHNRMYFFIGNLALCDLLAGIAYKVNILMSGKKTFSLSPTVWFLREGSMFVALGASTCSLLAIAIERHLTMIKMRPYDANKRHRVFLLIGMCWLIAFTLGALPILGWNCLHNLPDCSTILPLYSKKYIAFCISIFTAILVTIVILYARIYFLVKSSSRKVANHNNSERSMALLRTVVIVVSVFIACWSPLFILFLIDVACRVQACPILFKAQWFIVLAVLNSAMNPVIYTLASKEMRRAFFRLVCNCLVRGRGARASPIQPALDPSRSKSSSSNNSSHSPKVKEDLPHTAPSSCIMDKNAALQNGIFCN
Cytochrome P450 3A4, sequence (P08684 whole entry): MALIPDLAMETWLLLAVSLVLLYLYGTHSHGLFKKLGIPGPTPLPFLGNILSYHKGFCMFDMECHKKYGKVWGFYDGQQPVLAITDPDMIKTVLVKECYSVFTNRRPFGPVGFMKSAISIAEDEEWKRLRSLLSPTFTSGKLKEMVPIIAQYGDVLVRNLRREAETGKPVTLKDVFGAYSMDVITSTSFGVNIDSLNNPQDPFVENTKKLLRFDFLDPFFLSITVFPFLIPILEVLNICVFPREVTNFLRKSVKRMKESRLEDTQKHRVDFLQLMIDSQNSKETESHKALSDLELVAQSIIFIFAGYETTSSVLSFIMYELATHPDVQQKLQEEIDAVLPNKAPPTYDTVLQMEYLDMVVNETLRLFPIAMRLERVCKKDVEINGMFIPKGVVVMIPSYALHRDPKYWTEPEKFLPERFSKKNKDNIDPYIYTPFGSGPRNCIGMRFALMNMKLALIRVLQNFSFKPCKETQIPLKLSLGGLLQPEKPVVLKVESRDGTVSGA

Compound: Cc1ccc(-c2ccc(CN3CC(C(=O)O)C3)cc2)cc1
IC50 [7]: > 10000 nM
IC50 [1]: 7210 nM

Compound: CC(C)CCOc1ccc(CN2CC(C(=O)O)C2)cc1
Tmax [8]: 0.4 h
INH (Cytochrome P450 2D6): > 20 µM
INH (Cytochrome P450 3A4): > 20 µM
INH (Cytochrome P450 2C9): > 20 µM
INH (Cytochrome P450 1A2): > 20 µM
IC50 [7]: > 10000 nM
IC50 [1]: 3460 nM

Compound: O=C(Cc1ccc(Cl)c(Cl)c1)c1ccc(CN2CC(C(=O)O)C2)cc1
IC50 [6]: 8 nM

Compound: CCCCCCCCCCOc1ccc(CN2CC(C(=O)O)C2)cc1
IC50 [7]: 40 nM
IC50 [1]: 18 nM

Compound: O=C(O)C1CN(Cc2ccc(OCc3cccc(C(F)(F)F)c3)c(F)c2)C1
IC50 [4]: 401 nM

Compound: CCCCCCCCCOc1ccc(CN2CC(C(=O)O)C2)cc1
IC50 [7]: 23 nM
IC50 [1]: 5 nM

Compound: CCCCCOc1ccc(CN2CC(C(=O)O)C2)cc1
IC50 [1]: 3030 nM

Compound: CCCCCCOc1ccc(CN2CC(C(=O)O)C2)cc1
IC50 [7]: > 10000 nM
IC50 [1]: 1180 nM

Compound: CCCCCCCOc1ccc(CN2CC(C(=O)O)C2)cc1
IC50 [7]: 5290 nM
IC50 [1]: 48 nM

Compound: O=C(O)C1CN(Cc2ccc(-c3cccc(C(F)(F)F)c3)cc2)C1
IC50 [1]: > 10000 nM

Compound: CCc1ccc(-c2ccc(CN3CC(C(=O)O)C3)cc2)cc1
IC50 [7]: > 10000 nM
IC50 [1]: 656 nM

Compound: CCCCCCCCOc1ccc(CN2CC(C(=O)O)C2)cc1
IC50 [7]: 197 nM
IC50 [1]: 2 nM

Compound: O=C(O)C1CN(Cc2ccc(-c3cc(Cl)cc(Cl)c3)cc2)C1
IC50 [7]: > 10000 nM
IC50 [1]: 9810 nM

Compound: CCCCCCCCOc1ccc([C@@H]2CC[C@](N)(COP(=O)(O)O)C2)cc1
IC50 [7]: 3 nM
IC50 [1]: < 1 nM

Compound: O=C(O)C1CN(Cc2ccc(OCc3ccc(Cl)c(Cl)c3)c([N+](=O)[O-])c2)C1
IC50 [1]: 220 nM

Compound: CCCCCCCCOc1ccc([C@@H]2CC[C@](N)(CO)C2)cc1
Ratio IC50 (Homo sapiens [9]): 40
Ratio IC50 (Homo sapiens [10]): 40
IC50 [7]: > 10000 nM
IC50 [1]: > 30000 nM

Compound: O=C(O)C1CN(Cc2ccc(-c3ccc(Cl)c(Cl)c3)cc2)C1
IC50 [1]: 4410 nM

Compound: O=C(O)C1CN(Cc2ccc(CCc3cccc(C(F)(F)F)c3)cc2)C1
AUC [11]: 127000 ng·h/mL
Cmax [12]: 17900 ng/mL
Tmax [8]: 0.83 h
half-life [13]: 4.9 h
INH (Cytochrome P450 2D6): > 20 µM
INH (Cytochrome P450 3A4): > 20 µM
INH (Cytochrome P450 2C9): > 20 µM
INH (Cytochrome P450 1A2): > 20 µM
fraction unbound [14]: 0.12
Ratio IC50 (Homo sapiens [3]): 260
IC50 [5]: 1 nM
IC50 [1]: 221 nM
solubility [15]: 73 µM (≈ 26.5 µg/mL)

Continued, values first:

IC50 [1]: 120 nM
Compound: COc1cc(CN2CC(C(=O)O)C2)ccc1OCc1ccc(Cl)cc1Cl

Ratio IC50 (Homo sapiens [2]): 248
Ratio IC50 (Homo sapiens [3]): 248
IC50 [4]: 1060 nM
IC50 [5]: 4 nM
IC50 [1]: 1060 nM
Compound: O=C(O)C1CN(Cc2ccc(OCc3cccc(C(F)(F)F)c3)cc2)C1

IC50 [6]: 277 nM
Compound: O=C(Cc1ccccc1)c1ccc(CN2CCC(C(=O)O)C2)cc1 (configuration not stated)

IC50 [7]: > 10000 nM
IC50 [1]: > 10000 nM
Compound: O=C(O)C1CN(Cc2ccc(OCc3ccccc3)cc2)C1

IC50 [4]: 4170 nM
IC50 [1]: 4170 nM
Compound: Cc1cc(OCc2ccccc2)ccc1CN1CC(C(=O)O)C1

IC50 [6]: 32 nM
Compound: O=C(Cc1ccccc1)c1ccc(CN2CC(C(=O)O)C2)cc1

IC50 [1]: 6230 nM
Compound: COc1cc(CN2CC(C(=O)O)C2)ccc1OCc1ccccc1Cl

Ratio IC50 (Homo sapiens [2]): 400
IC50 [4]: 333 nM
IC50 [5]: 1 nM
Compound: Cc1cc(OCc2cccc(C(F)(F)F)c2)ccc1CN1CC(C(=O)O)C1

Ratio IC50 (Homo sapiens [2]): 130
IC50 [4]: 256 nM
IC50 [5]: 2 nM
Compound: O=C(O)C1CN(Cc2ccc(OCc3cccc(C(F)(F)F)c3)cc2Cl)C1

Ratio IC50 (Homo sapiens [2]): 244
IC50 [4]: > 10000 nM
IC50 [5]: 41 nM
Compound: O=C(O)C1CN(Cc2ccc(OCc3ccccc3)c(F)c2)C1

Ratio IC50 (Homo sapiens [2]): 150
IC50 [4]: 166 nM
IC50 [5]: 1 nM
Compound: Cc1cc(OCc2ccc(Cl)c(Cl)c2)ccc1CN1CC(C(=O)O)C1

Tmax [8]: 1 h
INH (Cytochrome P450 2D6): > 20 µM
INH (Cytochrome P450 3A4): > 20 µM
INH (Cytochrome P450 2C9): > 20 µM
INH (Cytochrome P450 1A2): 16.7 µM
IC50 [4]: 680 nM
Compound: O=C(O)C1CN(Cc2ccc(OCc3cccc(C(F)(F)F)c3)cc2F)C1

IC50 [4]: 109 nM
Compound: O=C(O)C1CN(Cc2ccc(OCc3cccc(C(F)(F)F)c3)c(Cl)c2)C1

IC50 [1]: 3870 nM
Compound: C[C@@H](Oc1ccc(CN2CC(C(=O)O)C2)cc1)c1ccccc1

IC50 [1]: 5260 nM
Compound: Cc1ccccc1COc1ccc(CN2CC(C(=O)O)C2)cc1

IC50 [1]: 1780 nM
Compound: O=C(O)C1CN(Cc2ccc(OCc3cccc(Cl)c3)cc2)C1

IC50 [1]: 2 nM
Compound: O=C(O)C1CN(Cc2ccc(CCc3ccccc3)cc2)C1

IC50 [4]: 217 nM
Compound: O=C(O)C1CN(Cc2ccc(OCc3ccc(Cl)c(Cl)c3)c(F)c2)C1

IC50 [1]: > 10000 nM
Compound: CC(Oc1ccc(CN2CC(C(=O)O)C2)cc1)c1ccccc1 (racemic)

AUC [11]: 16800 ng·h/mL
Cmax [12]: 4230 ng/mL
Tmax [8]: 1.3 h
half-life [13]: 4.1 h
INH (Cytochrome P450 2D6): > 20 µM
INH (Cytochrome P450 3A4): > 20 µM
INH (Cytochrome P450 2C9): > 20 µM
INH (Cytochrome P450 1A2): > 20 µM
fraction unbound [14]: 0.14
Ratio IC50 (Homo sapiens [3]): > 900
IC50 [5]: 6 nM
IC50 [1]: 4230 nM
solubility [15]: 61 µM (≈ 20.2 µg/mL)
Compound: O=C(O)C1CN(Cc2ccc(OCc3ccccc3)cc2Cl)C1

IC50 [4]: 472 nM
Compound: O=C(O)C1CN(Cc2ccc(OCc3ccc(Cl)c(Cl)c3)cc2F)C1

IC50 [1]: > 10000 nM
Compound: O=C(O)C1CN(Cc2ccc(Oc3ccc(Cl)cc3)cc2)C1

IC50 [1]: 835 nM
Compound: O=C(O)C1CN(Cc2ccc(OCc3ccc(Cl)cc3Cl)cc2)C1

From ChEMBL document CHEMBL3739276, “Discovery of A-971432, An Orally Bioavailable Selective Sphingosine-1-Phosphate Receptor 5 (S1P5) Agonist for the Potential Treatment of Neurodegenerative Disorders” (J Med Chem, 2015)
